Screening data: PubChem, several laboratories
Shown are actives, neighbours in structure and some others; about 5.1% of the full set was active somewhere.
APP 5'UTR act: activates APP 5'UTR luciferase reporter. SH-SY5Y APP 5'UTR luciferase reporter, luminescence; zero percent = DMSO vehicle wells. activation, % at 2 µM. 190,000 tested, 1% active. AID 1276;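 active = activation above a set limit, based on mean plus 3 SD of controls, cut at about 140% in these data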
STAT3 act: activators of IL-6 induced STAT3 signaling | activation (% of control), % at 5.6 µM | AID 871 | U3A cells, IL-6 STAT3-luciferase reporter, luminescence; 100% = signal with IL-6 EC80 alone | 190,000 tested, 0.91% active;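 active = activation above the screen-wide mean of compound activation plus 3 SD, cut at about 130% in these data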;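 also: 0% = background luminescence of wells with medium and substrate only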
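Material: human U3A cells carrying STAT3-luciferase construct. Measured by: reporter luminescence signal. Timing: compound 1 h, then IL-6 6 h at 37 °C.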
STAT1 activator: activators of IFN-gamma induced STAT1 signaling. activation (% of control), % at 5.5 µM. 200,000 tested, 2.6% active. NIH 3T3 STAT1-luciferase reporter, luminescence; 100% = IFN-gamma alone, no compound. AID 932;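 active = activation above the screen-wide mean activation plus 3 SD, cut at about 130% in these data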;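 also: raw ratio to IFN-gamma control signal so 100% means no change and 0% no light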
NF-kB expr up: raises NF-kB expression in human neuronal cells. fold change at 12.5 µM. NF-kB reporter expression; hits give high values. 190,000 tested, 1.6% active; in the data active = fold change above about 3.3
STAT3 blocker: reduces IL-6 driven STAT3 reporter signal; U3A cells, IL-6 STAT3-luciferase reporter, luminescence; host cell line lacks STAT1; AID 862; inhibition, % at 5.5 µM; 190,000 tested, 0.89% active;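 active = inhibition above the mean inhibition across all screened compounds plus 3 SD, cut at about 44% in these data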;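 also: 0% = DMSO only wells and 100% = 100 µM nifuroxazide control wells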
STAT1 blocker: reduces IFN-gamma driven STAT1 reporter signal | NIH 3T3 STAT1-luciferase reporter, luminescence | inhibition, % at 5.5 µM | 200,000 tested, 0.35% active | AID 920;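 active = inhibition above a set limit, the mean inhibition across all tested compounds plus 3 SD, cut at about 34% in these data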;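 also: 0% = IFN-gamma with DMSO and 100% = IFN-gamma with 300 µM nifuroxazide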
Active calls of the source: *; . = no result shown.

SMILES	APP 5'UTR act	STAT3 act	STAT1 activator	NF-kB expr up	STAT3 blocker	STAT1 blocker
O=C(/C=C/c1cccs1)c1cc(Cl)ccc1O	23.8	94.0	98.6	1.19	9.3	-0.4
Cc1ccsc1/C=C1\Oc2cc(OCC(=O)c3ccccc3)ccc2C1=O	16.5	91.8	102.4	1.37	5.0	-2.7
COc1cccc(NC(=O)CSc2nnc(-c3ccc(C)cc3)o2)c1	217.3*	109.4	100.6	2.44	-2.2	-0.7
CCC(CC)c1nnc(NC(=O)C2COc3ccccc3O2)s1 (centres undefined)	121.3	98.7	136.9*	1.99	4.4	-41.5
O=C(COc1ccc(F)cc1)c1ccc2c(c1)CCCC2	70.9	102.0	137.4*	.	7.9	-41.6
CNc1oc(-c2ccccc2)nc1C#N	20.1	90.2	102.1	1.18	16.1	-0.8
O=C(NCc1ccc(F)cc1)c1cnn2ccccc12	55.4	103.4	131.5*	2.37	0.7	-34.7
Cc1ccc(/C=C/C(=O)NC2CCCCCCC2)o1	29.7	120.7	123.5	2.49	-27.3	-24.9
Cc1cccc(N2CCN(C(=O)Cc3c(C(=O)O)[nH]c4ccc(Cl)cc34)CC2)c1C	18.7	100.4	103.0	1.48	1.5	-3.2
C=CCOc1c(CNc2cccc(C(=O)O)c2)cccc1OCC	11.2	101.1	111.6	1.64	10.0	-12.9
O=C(N/N=C/c1cccs1)c1n[nH]c2c1CCC2	5.6	78.7	129.8*	3	24.0	-32.8
Cc1cccc2nc(CSc3nnc4ccccn34)cn12	94.2	107.3	136.7*	2.67	-8.4	-40.0
Cc1ccc(CNc2ccc(N3CCOCC3)cc2)s1	83.8	103.4	145.2*	3.19	0.5	-48.8
NNc1nc(-c2ccccc2Cl)nc2sc3c(c12)CCCC3	50.2	109.4	121.9	3.31*	-7.6	-24.3
CCCC(=Nc1ccccc1OC)C1=C(O)CC(c2ccccc2)CC1=O (centres undefined)	-3.1	100.3	87.6	1.23	4.3	14.0
O=C(COC(=O)c1cccnc1Cl)c1ccc(F)cc1	7.6	96.0	125.6	1.23	13.4	-27.5
COc1ccc(-c2csc(NCc3ccco3)n2)cc1	157.7*	104.6	135.2*	6.2*	1.1	-36.9
Oc1ccc(N2CCN(c3ncnc4sc5c(c34)CCC5)CC2)cc1	10.8	86.0	85.1	3.44*	22.3	16.4
CCN(CC)c1ccc(/C=N/N2CCN(Cc3ccccc3)CC2)c(O)c1	7.1	90.6	96.7	1.27	9.0	3.7
CCN(CC(=O)Nc1ccc([N+](=O)[O-])cc1OC)c1ccccc1	1.7	106.5	106.1	1.32	-3.0	-6.8
COc1ccc(NC(=O)Nc2nnc(C(C)C)s2)cc1	68.9	97.3	130.3*	2.43	11.8	-33.2
CC(C)Sc1nnc(-c2c[nH]c3ccccc23)n1C	.	98.9	111.5	1.92	10.2	-12.7
CCCCOCCCNC(=O)c1ccc(OC)cc1	-10.7	96.5	99.3	1.24	10.7	0.7
Cn1c(Cn2cnc([N+](=O)[O-])n2)nnc1SCC(=O)Nc1ccc(Br)cc1	5.8	112.5	110.0	1.1	-13.6	-12.4
COC(C(=O)Nc1ccc(S(=O)(=O)Nc2cccc3ccccc23)cc1)c1ccccc1 (centres undefined)	7.6	102.8	101.6	0.75	-3.9	-1.8
SMILES	APP 5'UTR act	STAT3 act	STAT1 activator	NF-kB expr up	STAT3 blocker	STAT1 blocker
COc1ccc(/C=C/C2=CCN(Cc3ccc(OC)cc3)CC2)cc1	-12.7	133.5*	92.9	1.18	-36.8	6.0
Cc1cc(C(=O)COC(=O)c2cc(O)c3ccccc3c2O)c(C)n1CC1CCCO1 (centres undefined)	-8.4	145.8*	93.8	1.01	-43.5	5.4
COc1ccc(CSc2ncnc3sccc23)cc1F	6.2	92.9	112.7	.	13.0	-16.1
COc1ccccc1C(=O)Nc1nnc(-c2ccco2)s1	145.0*	101.0	137.5*	3.16	4.5	-41.1
CNS(=O)(=O)c1cccc2nsnc12	20.2	101.3	109.9	1	1.6	-11.0
Cc1ccccc1C(=O)O/N=C(\N)c1ccncc1	37.2	99.0	133.1*	1.93	5.8	-37.5
COc1ccc([N+](=O)[O-])cc1NC(=O)c1cc(C)c(C)o1	-3.2	109.3	109.0	1.31	-8.9	-10.4
Cc1ccc(-n2c(C)cc(C3=NNC(=NC4CC4)SC3)c2C)cc1C	154.6*	104.2	121.6	0.58	-10.3	-23.7
C#CC(=O)N(c1cccc(OC)c1)C(C(=O)NC1CCCC1)c1cccs1 (centres undefined)	-19.1	14.3	61.2	0.14	109.7*	43.5*
Cc1cccc(NC(=O)c2cnc3sccn3c2=O)c1C	48.9	97.5	135.7*	2.48	8.3	-39.9
O=C(Nc1ccc(Cl)cc1)NC1CCCCC1	45.5	114.7	138.3*	2.56	-15.3	-43.0
O=C(Nc1nc2ccccc2[nH]1)C1CCC1	37.6	109.4	127.0	0.95	-6.4	-33.5
O=C(NCC1CCCO1)c1cc(NS(=O)(=O)c2cccs2)cc(NS(=O)(=O)c2cccs2)c1 (centres undefined)	9.9	93.8	96.3	1.07	12.1	5.5
Cc1cc(C2=NNC(=Nc3ccccc3)SC2)c(C)n1C	9.4	96.0	141.8*	2.09	12.7	-44.1
Cc1cccc(NC(=O)c2cnc3ccccn3c2=O)c1	113.3	73.7	116.8	2.2	31.6	-21.4
CS(=O)(=O)N1N=C(c2ccc(Br)cc2)CC1c1cccs1 (centres undefined)	8.4	110.3	114.5	1.97	-12.5	-19.3
O=C(Nc1ccc(-c2nc3ccccc3o2)cc1)C1CCCO1 (centres undefined)	233.1*	66.8	140.0*	4.24*	43.0	-24.4
CN1CCN(C(=S)NCCc2ccccc2)CC1	20.5	108.9	103.1	1.39	-5.0	-3.4
CC(/C=N/NC(=O)c1cc(-c2cccs2)[nH]n1)=C\c1ccccc1	-4.7	109.5	112.7	0.93	-16.9	-14.0
Cc1ccccc1C(=O)NCCSc1ccccc1	92.0	108.1	129.3*	3.63*	-3.2	-31.6
Cc1nn(-c2ccccc2)c(Cl)c1/C=N/NC(=O)c1ccc(NS(=O)(=O)c2cccs2)cc1	36.8	113.2	136.9*	2.21	-10.7	-43.9
COC(=O)C1=C(NC(=O)c2ccc(C)c(C)c2)CCS1	11.7	133.8*	102.3	1.28	-32.2	-2.5
Cc1ccsc1/C=C/C(=O)O	-7.6	95.3	100.6	0.83	7.6	-3.2
COc1ccc(NC(=O)Nc2ncccc2C)cc1	12.5	95.6	139.2*	1.95	8.9	-39.5
CN(c1ccc(C(=O)NCCSC(C)(C)C)cc1)S(=O)(=O)c1ccccc1	18.9	102.6	99.0	1.08	1.6	-0.3
CCc1nc2cc3sc(CC)nc3cc2s1	121.5	97.2	147.8*	2.39	14.2	-53.6
